Here are results for one molecule from ChEMBL document CHEMBL4765399, “Design, synthesis, and biological evaluation of 5-((8-methoxy-2-methylquinolin-4-yl)amino)-1H-indole-2-carbohydrazide derivatives as novel Nur77 modulators” (Eur J Med Chem, 2020).

Activity calls are given as the source filed them. The calls are words filed in the database; no cut-off is given here.

The subject of test [1] is HepG2. The experiment in a line: Antitumor activity against human HepG2 cells xenografted in BALB/c mouse assessed as induction of ER stress by measuring increase in CHOP level in tumor tissue at 10 to 20 mg/kg/day, ip administered for 15 days by western blot analysis. The class given is functional, organism-based. As to conditions: dose 10-20 mg/kg/day, time 15.0 day. The method, boiled down:
(§1)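 HepG2 cells (5×10^6) injected subcutaneously into flanks of 4-week-old male Balb/c nude mice. At about 100 mm³, 15 mice were randomized to vehicle, 10 or 20 mg/kg i.p. once daily for 15 days. Tumors were then excised for immunostaining of paraffin sections (5 μm) or for western blot.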
(In general: In xenograft studies the graft and the host belong to different species.)

A further test deals with QGY-7703. The experiment in a line: Antiproliferative activity against human QGY-7703 cells assessed as reduction in cell viability at 2 uM by MTT assay. It counts as functional, cell-based. The conditions noted are these: time 12-48 hrs, TDE = time-dependent effect. The method, boiled down: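 Cells treated with 2.0 µM over a time course; viability read by MTT. HepG2, SMMC-7721 kept in DMEM, QGY-7703 in RPMI 1640, with 10% FBS at 37 °C and 5% CO2.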
(Tetrazolium assays rely on reduction of a dye to a coloured formazan, in cell work by metabolically active cells.)

In test [2] the test system is HepG2. Description: Induction of apoptosis in human HepG2 cells assessed as Bax/Bcl-2 ratio at 2 uM pretreated with autophagy inhibitor, 3-methyladenine for 2 hrs followed by incubation with compound for 12 hrs by Western blot analysis. The class given is functional, cell-based. On the technique in general: In western blotting, separated proteins are transferred to a membrane and probed.

In test [3] the target is Nuclear receptor subfamily 4immunitygroup A member 1 (Homo sapiens, UniProt P22736). Description: Binding affinity to Nur77 ligand binding domain (unknown origin) at 10 uM by surface plasmon resonance analysis. As to conditions: filed as modulator. An outline of the steps: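 Single-concentration SPR screen at 10.0 µM against Nur77-LBD; binding given as RU response.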
Nuclear receptor subfamily 4immunitygroup A member 1, sequence (P22736 whole entry, the tested form may be a part): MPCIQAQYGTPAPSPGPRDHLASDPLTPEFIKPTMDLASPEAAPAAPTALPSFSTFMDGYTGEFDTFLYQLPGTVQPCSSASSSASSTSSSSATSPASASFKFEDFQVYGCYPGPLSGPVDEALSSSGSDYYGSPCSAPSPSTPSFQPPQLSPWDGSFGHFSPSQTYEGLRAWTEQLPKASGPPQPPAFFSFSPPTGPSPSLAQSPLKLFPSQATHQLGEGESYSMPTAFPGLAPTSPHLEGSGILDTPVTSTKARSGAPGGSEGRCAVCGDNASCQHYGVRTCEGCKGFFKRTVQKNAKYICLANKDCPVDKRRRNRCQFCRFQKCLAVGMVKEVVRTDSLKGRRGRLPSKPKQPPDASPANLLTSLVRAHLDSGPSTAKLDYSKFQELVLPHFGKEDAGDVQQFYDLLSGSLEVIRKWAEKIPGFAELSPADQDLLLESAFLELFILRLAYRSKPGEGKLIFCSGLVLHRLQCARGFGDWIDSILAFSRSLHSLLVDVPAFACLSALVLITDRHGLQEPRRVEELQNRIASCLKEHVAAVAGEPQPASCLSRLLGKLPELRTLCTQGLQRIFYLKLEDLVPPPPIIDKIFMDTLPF

Test [4] deals with HepG2. Description: Induction of morphological changes in human HepG2 cells assessed as reduction in cell number at 1 to 2 uM incubated for 6 to 12 hrs by phase contrast microscopic analysis. It counts as functional, cell-based. The conditions noted are these: dose 1-2 µM, time 6-12 hrs. An outline of the steps: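 HepG2 cells given graded concentrations; morphology monitored at set time points by phase-contrast optical microscopy.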

Test [5] deals with HepG2. The experiment in a line: Induction of autophagy in human HepG2 cells assessed as p62 degradation by western blot analysis. It counts as functional, cell-based.
In test [6] the test system is HepG2. Description: Antitumor activity against human HepG2 cells xenografted in BALB/c mouse assessed as induction of ER stress by measuring increase in TRB3 level in tumor tissue at 10 to 20 mg/kg/day, ip administered for 15 days by western blot analysis. It counts as functional, organism-based. As to conditions: dose 10-20 mg/kg/day, time 15.0 day. An outline of the steps:
as §1

The test system of test [7] is HepG2. The experiment in a line: Induction of endoplasmic reticulum stress in human HepG2 cells assessed as increase in bip protein expression incubated for 12 hrs by Western blot analysis. It counts as functional, cell-based. As to conditions: dose 0.5-2 µM. An outline of the steps: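 HepG2, QGY-7703 and SMMC-7721 treated with graded concentrations for 12 h. Lysed in RIPA with inhibitors; 40-80 µg protein separated by SDS-PAGE, blotted to nitrocellulose, blocked 1 h in 5% milk, primary antibodies overnight (LC3, Beclin1, Bip, CHOP, TRB3), HRP secondaries, chemiluminescence.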

Test [8] concerns HepG2. The experiment in a line: Induction of apoptosis in human HepG2 cells transfected with shRNA assessed as live cells at 2 uM incubated for 12 hrs by Annexin V-FITC/PI staining based flow cytometry (reference value: 92.6%). It counts as functional.
For test [9], the system named is HepG2. Description: Upregulation of Nur77 expression in human HepG2 cells at 2 uM measured after 1 to 6 hrs by western blot analysis. The class given is functional, cell-based. As to conditions: time 1-6 hrs. The method, boiled down: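 HepG2, QGY-7703 and SMMC-7721 cells treated with the indicated concentrations for 6 h. HepG2 also given 2.0 µM over a time course. Lysis in RIPA with protease and phosphatase inhibitors; 40-80 µg protein by SDS-PAGE, nitrocellulose transfer. Membranes blocked with 5% milk, primary antibody overnight, HRP secondary, chemiluminescence. GAPDH as loading control.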

The test system of the next test is SMMC-7721. Description: Induction of apoptosis in human SMMC-7721 cells assessed as increase in cleaved PARP level at 0.5 to 2 uM incubated for 12 hrs by Western blot analysis. It counts as functional, cell-based. As to conditions: dose 0.5-2 µM. The method, boiled down: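 QGY-7703 (RPMI 1640, 10% FBS) and SMMC-7721 (DMEM) cells at 37 °C, 5% CO2, treated with graded concentrations for 12 h. RIPA lysates (40-80 µg protein) run on SDS-PAGE, transferred to nitrocellulose, immunoblotted for cleaved PARP; chemiluminescence read-out.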

Test [10] concerns HepG2. The experiment in a line: Induction of autophagy in Nur77 knockout human HepG2 cells assessed as increase in LC3-II expression at 2 uM measured after 6 to 12 hrs by Western blot analysis. The class given is functional, cell-based. As to conditions: time 6-12 hrs. The method, boiled down:
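Scrambled-control and shNur77 HepG2 given DMSO or 2.0 µM for 6 or 12 h; immunoblotting of RIPA lysates for LC3, Beclin1 and Nur77 after SDS-PAGE and nitrocellulose transfer, chemiluminescent detection.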

The subject of test [11] is HepG2. Description: Induction of endoplasmic reticulum stress in human HepG2 cells assessed as increase in p-EIF2a expression at 2 uM measured after 1 to 4 hrs by Western blot analysis. As to conditions: time 1-4 hrs. It counts as functional, cell-based. An outline of the steps:
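HepG2 exposed to 2.0 µM over a time course; Nur77, Bip, p-EIF2a, TRB3 and LC3 levels followed by Western blot of RIPA lysates.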

In test [12] the test system is HepG2. The experiment in a line: Induction of apoptosis in human HepG2 cells assessed as early apoptotic cells at 1 uM incubated for 12 hrs by Annexin V-FITC/PI staining based flow cytometry (reference value: 3.99%). It counts as functional.
In test [13] the test system is HepG2. Description: Upregulation of RXRalpha expression in human HepG2 cells at 2 uM incubated for 2 to 12 hrs by Western blot analysis. The class given is functional, cell-based. The conditions noted are these: time 2-12 hrs. The method, boiled down:
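HepG2 cells given 2.0 µM for the indicated times. RXRα, RARγ and Nur77 detected by western blot: RIPA lysis with protease and phosphatase inhibitors, 40-80 µg protein by SDS-PAGE, nitrocellulose, 5% milk block, primary antibody overnight, HRP secondary, chemiluminescence read-out.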

In test [14] the test system is HepG2. The experiment in a line: Antitumor activity against human HepG2 cells xenografted in BALB/c mouse assessed as induction of ER stress by measuring increase in CHOP level in tumor tissue at 10 to 20 mg/kg/day, ip administered for 15 days by immunohistochemical analysis. The class given is functional, organism-based. As to conditions: dose 10-20 mg/kg/day, time 15.0 day. The method, boiled down: as §1

Test [15] deals with HepG2. The experiment in a line: Antitumor activity against human HepG2 cells xenografted in BALB/c mouse assessed as tumor growth inhibition at 10 mg/kg/day, ip administered for 15 days. It counts as functional. The conditions noted are these: 360 h, time 15 day. The method, boiled down: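 Subcutaneous flank xenograft of 5×10^6 HepG2 cells in 4-week-old male Balb/c nude mice. At about 100 mm³, 15 mice were randomized into three groups: vehicle, 10 or 20 mg/kg i.p. daily for 15 days. Tumor size was measured every day, and tumors were excised and weighed at the end.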

Test [16] concerns HepG2. The experiment in a line: Induction of apoptosis in human HepG2 cells assessed as increase in cleaved PARP level at 0.5 to 2 uM incubated for 12 hrs by Western blot analysis. It counts as functional, cell-based. As to conditions: dose 0.5-2 µM. An outline of the steps: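 HepG2 cells exposed 12 h to graded concentrations. RIPA lysates with protease/phosphatase inhibitors, 40–80 µg protein by SDS-PAGE onto nitrocellulose, probed for PARP cleavage, chemiluminescent detection.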

For test [17], the system named is HepG2. The experiment in a line: Induction of endoplasmic reticulum stress in Nur77 […] human HepG2 cells assessed as CHOP protein expression at 2 uM incubated for 6 to 12 hrs by Western blot analysis. The conditions noted are these: time 6-12 hrs. It counts as functional, cell-based. An outline of the steps: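 HepG2 and shNur77 HepG2 exposed to DMSO or 2.0 µM for 6 and 12 h; lysates immunoblotted for TRB3, Bip, CHOP and Nur77 (SDS-PAGE, nitrocellulose, overnight primary antibodies, HRP secondary, chemiluminescence).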

Broadly, the inhibition in vivo is the relative decrease from the control value, in per cent. For the molecule `COc1cccc2c(Nc3ccc4[nH]c(C(=O)N/N=C/c5ccc(SC)cc5)cc4c3)cc(C)nc12`, the result in the test with HepG2 [1], in the test on HepG2 [4], with HepG2 [6], with HepG2 [9], in the test on HepG2 [11] and with HepG2 [14] was Active. The Activity result with QGY-7703 was “Tde”; in test [3], 91.6 RU; in the test on HepG2 [7], “Dose-dependent effect”; in the test with HepG2 [8], 59.8%; with SMMC-7721 it was “Dose-dependent effect”; in the test on HepG2 [12], 18.5%. In addition, in the test with HepG2 [16], the Activity entry was “Dose-dependent effect”. Further, the result in the test with HepG2 [2], in the test with HepG2 [5], with HepG2 [10], in the test with HepG2 [13] and in the test on HepG2 [17] was inactive. Moreover, the inhibition in vivo at 10 mg/kg/day in the test on HepG2 [15] was 36.7%.
